Reference: ChEMBL document CHEMBL4689842, “EUbOPEN Chemogenomics Library wave 1” (2021)
Where “and” joins values, the source holds several entries; their conditions need not be identical. Identical values can stand only once.

System: HEK-293T
Assay: Multiplex assay against HEK293T;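 as to Population Tubulin-Different-Phenotype (%): share of the cells with healthy nuclei that show this phenotype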
Type: toxicity, cell-based
Details: human
Summary of the method: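 Cells stained live at seeding with Hoechst33342, BioTracker Green Microtubule Cytoskeleton Dye, MitoTracker Red and Annexin V Alexa Fluor 680 were imaged on a CQ1 microscope at 37°C and 5% CO2 after compound addition. Their classification by CellPathfinder machine-learning gating ran from Hoechst high-intensity objects versus normal cells, to healthy, pyknosed or fragmented nuclei among normal cells, to mitotic or apoptotic among pyknosed cells. Tubulin, mitochondrial-mass and membrane-permeability phenotypes are per cents of healthy-nucleus cells.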

[1] = 12 h, 1 µM, compound concentration 1 uM, replicate 1
[2] = 12 h, 1 µM, compound concentration 1 uM, replicate 2
[3] = 24 h, 1 µM, compound concentration 1 uM, replicate 1
[4] = 24 h, 1 µM, compound concentration 1 uM, replicate 2
[5] = 12 h, 10 µM, compound concentration 10 uM, replicate 1
[6] = 12 h, 10 µM, compound concentration 10 uM, replicate 2
[7] = 24 h, 10 µM, compound concentration 10 uM, replicate 1
[8] = 24 h, 10 µM, compound concentration 10 uM, replicate 2

## CN1CCN(Cc2cc(NC(=O)c3ccc4c(c3)CN(c3ccccc3)CC4)cc(C(F)(F)F)c2)CC1
[1]
  Population Apoptotic (%): 37% and 18%
  Population Fragmented Nuclei (%): 18% and 16%
  Population Healthy Nuclei (%): 48% and 58%
  Population Hoechst High Intensity Objects (%): 35% and 18%
  Population Membrane Permeable-Phenotype (%): 16% and 8%
  Population Mitotic Cells (%): 62% and 81%
  Population Normal (%): 64% and 81%
  Population Pyknosed Nuclei (%): 32% and 24%
  Total Cell Count: 601 and 582
[2]
  Population Apoptotic (%): 20% and 14%
  Population Fragmented Nuclei (%): 4% and 5%
  Population Healthy Nuclei (%): 80% and 87%
  Population Mitochondria Different-Phenotype (%): 36% and 15%
  Population Mitotic Cells (%): 79% and 85%
  Population Normal (%): 89% and 97%
  Population Pyknosed Nuclei (%): 15% and 6%
  Total Cell Count: 1350 and 1353
[3]
  Population Apoptotic (%): 45% and 17%
  Population Fragmented Nuclei (%): 18% and 14%
  Population Healthy Nuclei (%): 63% and 71%
  Population Mitochondria Different-Phenotype (%): 35% and 12%
  Population Mitotic Cells (%): 54% and 82%
  Population Normal (%): 70% and 90%
  Population Pyknosed Nuclei (%): 18% and 14%
  Total Cell Count: 559 and 631
[4]
  Population Apoptotic (%): 11%
  Population Fragmented Nuclei (%): 13% and 16%
  Population Healthy Nuclei (%): 78% and 81%
  Population Mitotic Cells (%): 88%
  Population Normal (%): 89% and 96%
  Total Cell Count: 1856 and 2285

## CNCc1ccccc1-c1csc([C@@H](C)Nc2nc(C)nc3cc(OC)c(OC)cc23)c1 [BAY-293]
[5]
  Population Apoptotic (%): 19% and 47%
  Population Fragmented Nuclei (%): 20% and 21%
  Population Healthy Nuclei (%): 45% and 17%
  Population Hoechst High Intensity Objects (%): 16% and 22%
  Population Membrane Permeable-Phenotype (%): 29% and 15%
  Population Mitochondria Different-Phenotype (%): 18% and 54%
  Population Mitotic Cells (%): 80% and 52%
  Population Normal (%): 83% and 77%
  Population Pyknosed Nuclei (%): 34% and 61%
  Population Tubulin-Different-Phenotype (%): 80% and 65%
  Total Cell Count: 581 and 619
[6]
  Population Fragmented Nuclei (%): 5% and 2%
  Population Healthy Nuclei (%): 80% and 57%
  Population Hoechst High Intensity Objects (%): 3% and 9%
  Population Membrane Permeable-Phenotype (%): 7%
  Population Mitotic Cells (%): 91% and 65%
  Population Normal (%): 96% and 90%
  Population Pyknosed Nuclei (%): 14% and 40%
  Population Tubulin-Different-Phenotype (%): 95% and 92%
  Total Cell Count: 1447 and 918
[7]
  Population Apoptotic (%): 55% and 23%
  Population Fragmented Nuclei (%): 28% and 17%
  Population Hoechst High Intensity Objects (%): 25% and 13%
  Population Membrane Permeable-Phenotype (%): 17% and 36%
  Population Mitochondria Different-Phenotype (%): 45% and 16%
  Population Mitotic Cells (%): 44% and 76%
  Population Normal (%): 74% and 86%
  Population Tubulin-Different-Phenotype (%): 59% and 89%
  Total Cell Count: 668 and 627
[8]
  Population Fragmented Nuclei (%): 5% and 15%
  Population Healthy Nuclei (%): 46% and 79%
  Population Mitotic Cells (%): 53% and 94%
  Population Normal (%): 89% and 96%
  Population Tubulin-Different-Phenotype (%): 73% and 82%
  Total Cell Count: 918 and 2344
